Legend:
Format in all cases: functional
786-0 = experiment: Cytotoxicity against human 786-0 cells after 48 hrs by SRB assay; conditions: 786-0, 48 h
Procedure, shortened: (§1)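 NCI 60-cell five-dose screen. Cells grown in RPMI 1640 with 5% FBS and 2 mM glutamine, plated at 5000–40,000 cells/well, and preincubated 24 h at 37 °C in 5% CO2. Time-zero plates fixed with TCA. Five serial dilutions of DMSO stock added, then 48 h exposure. TCA fixation, 0.4% SRB staining, absorbance read at 515 nm. GI50 from [(Ti−Tz)/(C−Tz)]×100 = 50.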

UACC-62 = experiment: Cytotoxicity against human UACC62 cells after 48 hrs by SRB assay; conditions: UACC-62, 48 h
Procedure, shortened: (§2)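 NCI 60-panel five-dose screen. Cells in RPMI 1640 with 5% FBS and 2 mM glutamine, plated at 5000–40,000 cells/well and preincubated 24 h at 37 °C under 5% CO2. Five 10-fold or half-log dilutions were added from a DMSO stock for 48 h. Cells were TCA-fixed (SR settled cells: 16% final), SRB-stained and read at 515 nm. GI50 was taken where (Ti−Tz)/(C−Tz)×100 = 50.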

RXF 393 = experiment: Cytotoxicity against human RXF393 cells after 48 hrs by SRB assay; conditions: RXF 393, 48 h
Procedure, shortened: (§3)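 Five-dose screen, 10-fold or ½-log dilutions, compound stock in DMSO. Cells were in RPMI 1640 with 5% FBS and 2 mM glutamine at 5000–40,000 cells/well, preincubated 24 h, 37 °C, 5% CO₂, with a time-zero plate TCA-fixed. After 48 h drug exposure, cells were TCA-fixed and stained with 0.4% SRB, read at 515 nm. GI50, TGI and LC50 were derived from time-zero, control and test absorbances.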

OVCAR-5 = experiment: Cytotoxicity against human OVCAR5 cells after 48 hrs by SRB assay; conditions: OVCAR-5, 48 h; procedure, shortened: as §3
SNB-19 = experiment: Cytotoxicity against human SNB19 cells after 48 hrs by SRB assay; conditions: SNB-19, 48 h; procedure, shortened: as §3
PC-3 = experiment: Cytotoxicity against human PC3 cells after 48 hrs by SRB assay; conditions: PC-3, 48 h; procedure, shortened: as §3
SW-620 = experiment: Cytotoxicity against human SW620 cells after 48 hrs by SRB assay; conditions: SW-620, 48 h; procedure, shortened: as §2
U-251 = experiment: Cytotoxicity against human U251 cells after 48 hrs by SRB assay; conditions: U-251, 48 h; procedure, shortened: as §2
TK-10 = experiment: Cytotoxicity against human TK10 cells after 48 hrs by SRB assay; conditions: TK-10, 48 h; procedure, shortened: as §2
NCI-H322M = experiment: Cytotoxicity against human NCI-H322M cells after 48 hrs by SRB assay; procedure, shortened: as §3
HT-29 = experiment: Cytotoxicity against human HT-29 cells after 48 hrs by SRB assay; conditions: HT-29, 48 h; procedure, shortened: as §1
HOP-62 = experiment: Cytotoxicity against human HOP62 cells after 48 hrs by SRB assay; conditions: HOP-62, 48 h; procedure, shortened: as §1
M14 = experiment: Cytotoxicity against human M14 cells after 48 hrs by SRB assay; conditions: M14, 48 h; procedure, shortened: as §1
HCT-116 = experiment: Cytotoxicity against human HCT116 cells after 48 hrs by SRB assay; conditions: HCT-116, 48 h; procedure, shortened: as §1
OVCAR-8 = experiment: Cytotoxicity against human OVCAR8 cells after 48 hrs by SRB assay; conditions: OVCAR-8, 48 h; procedure, shortened: as §3
SNB-75 = experiment: Cytotoxicity against human SNB75 cells after 48 hrs by SRB assay; conditions: SNB-75, 48 h; procedure, shortened: as §3
SN12C = experiment: Cytotoxicity against human SN12C cells after 48 hrs by SRB assay; procedure, shortened: as §3
MCF7 = experiment: Cytotoxicity against human MCF7 cells after 48 hrs by SRB assay; conditions: MCF7, 48 h; procedure, shortened: as §1
MDA-MB-468 = experiment: Cytotoxicity against human MDA-MB-468 cells after 48 hrs by SRB assay; conditions: MDA-MB-468, 48 h; procedure, shortened: as §3
SF-295 = experiment: Cytotoxicity against human SF295 cells after 48 hrs by SRB assay; conditions: SF-295, 48 h; procedure, shortened: as §3
DU-145 = experiment: Cytotoxicity against human DU145 cells after 48 hrs by SRB assay; conditions: DU-145, 48 h; procedure, shortened: as §1
T47D = experiment: Cytotoxicity against human T47D cells after 48 hrs by SRB assay; procedure, shortened: as §2
CAKI-1 = experiment: Cytotoxicity against human Caki1 cells after 48 hrs by SRB assay; conditions: CAKI-1, 48 h; procedure, shortened: as §1
ACHN = experiment: Cytotoxicity against human ACHN cells after 48 hrs by SRB assay; procedure, shortened: as §1
NCI-H460 = experiment: Cytotoxicity against human NCI-H460 cells after 48 hrs by SRB assay; conditions: NCI-H460, 48 h; procedure, shortened: as §3
A549 = experiment: Cytotoxicity against human A549 cells after 48 hrs by SRB assay; conditions: A549, 48 h; procedure, shortened: as §1
SK-MEL-5 = experiment: Cytotoxicity against human SK-MEL-5 cells after 48 hrs by SRB assay; conditions: SK-MEL-5, 48 h; procedure, shortened: as §3
SF-268 = experiment: Cytotoxicity against human SF268 cells after 48 hrs by SRB assay; conditions: SF-268, 48 h; procedure, shortened: as §3

SMILES: CSC1=Nc2c(c(C)c(-c3ccccc3)n2CCCCl)C2=NC(=O)CN12
- GI50 (786-0): 8.51 µM
- LC50 (786-0): > 100 µM
- TGI (786-0; read-out: pTGI (converted)): 61.7 µM
- GI50 (UACC-62): 2.09 µM
- LC50 (UACC-62): 38 µM
- TGI (UACC-62; read-out: pTGI (converted)): 11.5 µM
- GI50 (RXF 393): 11.2 µM
- LC50 (RXF 393): 79.4 µM
- TGI (RXF 393; read-out: pTGI (converted)): 29.5 µM
- GI50 (OVCAR-5): 11.5 µM
- LC50 (OVCAR-5): > 100 µM
- TGI (OVCAR-5; read-out: pTGI (converted)): 38 µM
- GI50 (SNB-19): 3.98 µM
- LC50 (SNB-19): 45.7 µM
- TGI (SNB-19; read-out: pTGI (converted)): 17.8 µM
- GI50 (PC-3): 8.71 µM
- LC50 (PC-3): > 100 µM
- TGI (PC-3; read-out: pTGI (converted)): > 100 µM
- GI50 (SW-620): 4.79 µM
- LC50 (SW-620): > 100 µM
- TGI (SW-620; read-out: pTGI (converted)): 53.7 µM
- GI50 (U-251): 3.89 µM
- LC50 (U-251): 53.7 µM
- TGI (U-251; read-out: pTGI (converted)): 16.2 µM
- GI50 (TK-10): 8.51 µM
- LC50 (TK-10): > 100 µM
- TGI (TK-10; read-out: pTGI (converted)): 77.6 µM
- GI50 (NCI-H322M): 9.77 µM
- LC50 (NCI-H322M): 58.9 µM
- TGI (NCI-H322M; read-out: pTGI (converted)): 24.5 µM
- GI50 (HT-29): 3.89 µM
- LC50 (HT-29): > 100 µM
- TGI (HT-29; read-out: pTGI (converted)): 19.5 µM
- GI50 (HOP-62): 11 µM
- LC50 (HOP-62): > 100 µM
- TGI (HOP-62; read-out: pTGI (converted)): 63.1 µM
- GI50 (M14): 3.31 µM
- LC50 (M14): > 100 µM
- TGI (M14; read-out: pTGI (converted)): 15.1 µM
- GI50 (HCT-116): 3.16 µM
- LC50 (HCT-116): > 100 µM
- TGI (HCT-116; read-out: pTGI (converted)): 47.9 µM
- GI50 (OVCAR-8): 16.2 µM
- LC50 (OVCAR-8): > 100 µM
- TGI (OVCAR-8; read-out: pTGI (converted)): 72.4 µM
- GI50 (SNB-75): 2.82 µM
- LC50 (SNB-75): 67.6 µM
- TGI (SNB-75; read-out: pTGI (converted)): 11.7 µM
- GI50 (SN12C): 6.31 µM
- LC50 (SN12C): > 100 µM
- TGI (SN12C; read-out: pTGI (converted)): 38.9 µM
- GI50 (MCF7): 3.39 µM
- LC50 (MCF7): 77.6 µM
- TGI (MCF7; read-out: pTGI (converted)): 16.6 µM
- GI50 (MDA-MB-468): 3.16 µM
- LC50 (MDA-MB-468): 60.3 µM
- TGI (MDA-MB-468; read-out: pTGI (converted)): 13.2 µM
- GI50 (SF-295): 4.07 µM
- LC50 (SF-295): > 100 µM
- TGI (SF-295; read-out: pTGI (converted)): 26.9 µM
- GI50 (DU-145): 11.5 µM
- LC50 (DU-145): 61.7 µM
- TGI (DU-145; read-out: pTGI (converted)): 26.9 µM
- GI50 (T47D): 2.63 µM
- LC50 (T47D): 95.5 µM
- TGI (T47D; read-out: pTGI (converted)): 11 µM
- GI50 (CAKI-1): 4.57 µM
- LC50 (CAKI-1): > 100 µM
- TGI (CAKI-1; read-out: pTGI (converted)): 28.2 µM
- GI50 (ACHN): 9.55 µM
- CC50 (ACHN; read-out: pLC50 (the source's name) (converted)): > 100 µM
- TGI (ACHN; read-out: pTGI (converted)): 38 µM
- GI50 (NCI-H460): 3.72 µM
- LC50 (NCI-H460): 56.2 µM
- TGI (NCI-H460; read-out: pTGI (converted)): 15.1 µM
- GI50 (A549): 7.76 µM
- LC50 (A549): > 100 µM
- TGI (A549; read-out: pTGI (converted)): 66.1 µM
- GI50 (SK-MEL-5): 3.47 µM
- LC50 (SK-MEL-5): 38 µM
- TGI (SK-MEL-5; read-out: pTGI (converted)): 14.1 µM
- GI50 (SF-268): 8.51 µM
- LC50 (SF-268): > 100 µM
- TGI (SF-268; read-out: pTGI (converted)): 47.9 µM
